In ChEMBL document CHEMBL1133528, “Syntheses of 4'-C-ethynyl-beta-D-arabino- and 4'-C-ethynyl-2'-deoxy-beta-D-ribo-pentofuranosylpyrimidines and -purines and evaluation of their anti-HIV activity” (J Med Chem, 2000):

Columns and labels:
HeLa [1] = assay: (§1) Tested in vitro against HIV-1 104pre from HeLa-CD4-[…]-beta gal-cells using MAGI assay; format: functional, cell-based; details: Homo sapiens
Outline: (§2)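 HeLa-CD4-LTR-β-gal indicator cells seeded at 10⁴ cells/well, cultured 24 h, then exposed to HIV-1_104pre at 30 TCID₅₀ for 2 h at 37 °C. Drug series added 2 h before or 2 h after virus, kept present without washing. At 48 h cells fixed (1% formaldehyde, 0.2% glutaraldehyde in PBS), X-Gal stained, blue infected cells counted under microscope.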

[2] = target: Human immunodeficiency virus type 1 reverse transcriptase (Human immunodeficiency virus 1) (UniProt Q72547); assay: Selectivity index expressed as CC50/EC50; format: functional
Outline: (§3)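 MT-4 cells (2 × 10⁴/mL) infected with 100 TCID₅₀ HIV-1_LAI, grown with drug dilution series 7 days at 37 °C. MTT added, 2 h at 37 °C, formazan dissolved in acidified 2-propanol with 4% Triton X-100, absorbance at 570 nm. Triplicates. EC₅₀ is concentration suppressing HIV-1 replication by 50%. SI calculated as CC₅₀/EC₅₀.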

MT4 = assay: Tested in vitro against MT-4 cells using MTT assay; format: functional; details: Homo sapiens; outline: as §3
HeLa [3] = assay: as §1; format: functional, cell-based, human immunodefficiency virus type 1; details: Homo sapiens; outline: as §2

C#C[C@]1(CO)O[C@@H](n2cc(F)c(N)nc2=O)C[C@@H]1O
EC50 (HeLa [1]): 2 nM | SI [2]: > 3330 | CC50 (MT4): > 100000 nM

C#C[C@]1(CO)O[C@@H](n2cc(Cl)c(=O)[nH]c2=O)C[C@@H]1O
SI [2]: 13.6 | CC50 (MT4): 81700 nM

C#C[C@]1(CO)O[C@@H](n2ccc(N)nc2=O)C[C@@H]1O
EC50 (HeLa [1]): 0.96 nM | SI [2]: 192

Cc1cn([C@H]2C[C@H](N=[N+]=[N-])[C@@H](CO)O2)c(=O)[nH]c1=O [ZIDOVUDINE]
EC50 (HeLa [1]): 2 nM | SI [2]: > 2630 | CC50 (MT4): > 100000 nM

C#C[C@]1(CO)O[C@@H](n2cc(Br)c(N)nc2=O)C[C@@H]1O
CC50 (MT4): > 100000 nM

C#C[C@]1(CO)O[C@@H](n2cc(Cl)c(N)nc2=O)C[C@@H]1O
CC50 (MT4): > 100000 nM

C#C[C@]1(CO)O[C@@H](n2cnc3c(O)ncnc32)C[C@@H]1O
EC50 (HeLa [1]): 830 nM | SI [2]: 14.4 | CC50 (MT4): 216000 nM

C#C[C@]1(CO)O[C@@H](n2cnc3c(N)nc(N)nc32)C[C@@H]1O
EC50 (HeLa [1]): 1.9 nM | SI [2]: 2730 | CC50 (MT4): 820 nM

C#C[C@]1(CO)O[C@@H](n2cc(Br)c(=O)[nH]c2=O)C[C@@H]1O
SI [2]: > 44 | CC50 (MT4): > 100000 nM

C#C[C@]1(CO)O[C@@H](n2cc(CC)c(=O)[nH]c2=O)C[C@@H]1O
CC50 (MT4): > 360000 nM

C#C[C@]1(CO)O[C@@H](n2cc(I)c(N)nc2=O)C[C@@H]1O
CC50 (MT4): > 100000 nM

C#C[C@]1(CO)O[C@@H](n2cc(C)c(=O)[nH]c2=O)C[C@@H]1O
EC50 (HeLa [1]): 400 nM | SI [2]: > 623 | CC50 (MT4): > 380000 nM

C#C[C@]1(CO)O[C@@H](n2cnc3c(=O)[nH]c(N)nc32)C[C@@H]1O
SI [2]: 1070 | EC50 (HeLa [3]): 7.1 nM | CC50 (MT4): 1500 nM

C#C[C@]1(CO)O[C@@H](n2cc(C)c(N)nc2=O)C[C@@H]1O
EC50 (HeLa [1]): 5.7 nM | SI [2]: 63 | CC50 (MT4): 700 nM

C#C[C@]1(CO)O[C@@H](n2cc(F)c(=O)[nH]c2=O)C[C@@H]1O
CC50 (MT4): 3400 nM

C#C[C@]1(CO)O[C@@H](n2cnc3cncnc32)C[C@@H]1O
EC50 (HeLa [1]): 132000 nM | SI [2]: > 3.2 | CC50 (MT4): > 380000 nM

C#C[C@]1(CO)O[C@@H](n2cnc3c(N)ncnc32)C[C@@H]1O
EC50 (HeLa [1]): 6.8 nM | SI [2]: 975 | CC50 (MT4): 11700 nM

C#C[C@]1(CO)O[C@@H](n2cc(I)c(=O)[nH]c2=O)C[C@@H]1O
EC50 (HeLa [1]): 360 nM | SI [2]: > 765 | CC50 (MT4): > 260000 nM

C#C[C@]1(CO)O[C@@H](n2ccc(=O)[nH]c2=O)C[C@@H]1O
CC50 (MT4): > 100000 nM
